Measurements taken from ChEMBL document CHEMBL4190362, “Synthesis, biological evaluation and quantitative structure-active relationships of 1,3-thiazolidin-4-one derivatives. A promising chemical scaffold endowed with high antifungal potency and low cytotoxicity” (Eur J Med Chem, 2017).

Legend:
Format in all cases: functional
Staphylococcus aureus = assay: Antibacterial activity against Staphylococcus aureus assessed as inhibition of microbial growth incubated for 18 to 22 hrs by broth microdilution method
In short: (§1)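 Broth microdilution in Mueller-Hinton II broth following NCCLS recommendations; compounds dissolved in DMSO.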

Staphylococcus warneri = assay: Antibacterial activity against Staphylococcus warneri assessed as inhibition of microbial growth incubated for 18 to 22 hrs by broth microdilution method; in short: as §1
Enterococcus faecalis = assay: Antibacterial activity against Streptococcus faecalis assessed as inhibition of microbial growth incubated for 18 to 22 hrs by broth microdilution method; in short: as §1
Escherichia coli = assay: Antibacterial activity against Escherichia coli assessed as inhibition of microbial growth incubated for 18 to 22 hrs by broth microdilution method; in short: as §1
Proteus mirabilis = assay: Antibacterial activity against Proteus mirabilis assessed as inhibition of microbial growth incubated for 18 to 22 hrs by broth microdilution method; in short: as §1
Enterobacter = assay: Antibacterial activity against Enterobacter spp. assessed as inhibition of microbial growth incubated for 18 to 22 hrs by broth microdilution method; in short: as §1
Klebsiella oxytoca = assay: Antibacterial activity against Klebsiella oxytoca assessed as inhibition of microbial growth incubated for 18 to 22 hrs by broth microdilution method; in short: as §1
Candida albicans = assay: Antifungal activity against Candida albicans clinical isolates assessed as inhibition of microbial growth incubated for 24 hrs by broth microdilution method
In short: (§2)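 Twenty-two clinical Candida isolates (8 C. albicans, 4 C. glabrata, 3 C. tropicalis, 3 C. krusei, 2 C. parapsilosis, 2 C. sake) were identified by colony morphology and biochemistry and subcultured at 35 °C for purity. Compounds were dissolved in DMSO and tested by broth microdilution in Sabouraud dextrose broth per NCCLS/CLSI/EUCAST guidance. Values are geometric mean MIC per species (µg/mL).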

Nakaseomyces glabratus = assay: Antifungal activity against Candida glabrata clinical isolates assessed as inhibition of microbial growth incubated for 24 hrs by broth microdilution method; in short: as §2
Candida tropicalis = assay: Antifungal activity against Candida tropicalis clinical isolates assessed as inhibition of microbial growth incubated for 24 hrs by broth microdilution method; in short: as §2
Pichia kudriavzevii = assay: Antifungal activity against Candida krusei clinical isolates assessed as inhibition of microbial growth incubated for 24 hrs by broth microdilution method; in short: as §2
Candida parapsilosis = assay: Antifungal activity against Candida parapsilosis clinical isolates assessed as inhibition of microbial growth incubated for 24 hrs by broth microdilution method; settings: Lodderomyces parapsilosis; in short: as §2
[Candida] sake = Antifungal activity against Candida sake clinical isolates assessed as inhibition of microbial growth incubated for 24 hrs by broth microdilution method; settings: Fermentozyma sake; in short: as §2

SMILES | MIC (Staphylococcus aureus) [µg/mL] | MIC (Staphylococcus warneri) [µg/mL] | MIC (Enterococcus faecalis) [µg/mL] | MIC (Escherichia coli) [µg/mL] | MIC (Proteus mirabilis) [µg/mL] | MIC (Enterobacter) [µg/mL] | MIC (Klebsiella oxytoca) [µg/mL] | MIC (Candida albicans) [µg/mL] | MIC (Nakaseomyces glabratus) [µg/mL] | MIC (Candida tropicalis) [µg/mL] | MIC (Pichia kudriavzevii) [µg/mL] | MIC (Candida parapsilosis) [µg/mL] | MIC ([Candida] sake) [µg/mL]
CCCCCC/C(C)=N\N=C1\SCC(=O)N1Cc1ccccc1 | ≥ 256 | ≥ 256 | ≥ 256 | ≥ 256 | ≥ 256 | ≥ 256 | ≥ 256 | 8 | 8 | 16 | 16 | 16 | 16
CCCCC/C(C)=N\N=C1\SCC(=O)N1Cc1ccccc1 | ≥ 256 | ≥ 256 | ≥ 256 | ≥ 256 | ≥ 256 | ≥ 256 | ≥ 256 | 8 | 8 | 16 | 16 | 16 | 16
O=C1CS/C(=N/N=C2CCCC2)N1Cc1ccccc1 | ≥ 256 | ≥ 256 | ≥ 256 | ≥ 256 | ≥ 256 | ≥ 256 | ≥ 256 | 8 | 8 | 16 | 16 | 16 | 16
CC(C)=C/C(C)=N\N=C1\SCC(=O)N1Cc1ccccc1 | ≥ 256 | ≥ 256 | ≥ 256 | ≥ 256 | ≥ 256 | ≥ 256 | ≥ 256 | 128 | 2 | 128 | 8 | 8 | 8
CCCC/C(C)=N\N=C1\SCC(=O)N1Cc1ccccc1 | ≥ 256 | ≥ 256 | ≥ 256 | ≥ 256 | ≥ 256 | ≥ 256 | ≥ 256 | 2 | 2 | 2 | 2 | 2 | 4
CC1CC/C(=N/N=C2/SCC(=O)N2Cc2ccccc2)C1 (stereo not drawn) | ≥ 256 | ≥ 256 | ≥ 256 | ≥ 256 | ≥ 256 | ≥ 256 | ≥ 256 | 256 | 256 | 256 | 256 | 256 | 256
C[C@@H]1[C@H](O)[C@@H](C)/C=C/C=C/C=C/C=C/C=C/C=C/C=C/[C@H](O[C@@H]2O[C@H](C)[C@@H](O)[C@H](N)[C@@H]2O)C[C@@H]2O[C@](O)(C[C@@H](O)C[C@@H](O)[C@H](O)CC[C@@H](O)C[C@@H](O)CC(=O)O[C@H]1C)C[C@H](O)[C@H]2C(=O)O [AMPHOTERICIN B] |  |  |  |  |  |  |  | 4 | 4 | 2 | 4 | 2 | 2
OC(Cn1cncn1)(Cn1cncn1)c1ccc(F)cc1F [FLUCONAZOLE] |  |  |  |  |  |  |  | 2 | 2 | 2 | 2 | 2 | 2
CC(=O)N1CCN(c2ccc(OCC3COC(Cn4ccnc4)(c4ccc(Cl)cc4Cl)O3)cc2)CC1 (stereo not drawn) [KETOCONAZOLE] |  |  |  |  |  |  |  | 2 | 2 | 2 | 4 | 2 | 4
Clc1ccc(COC(Cn2ccnc2)c2ccc(Cl)cc2Cl)c(Cl)c1 (stereo not drawn) [MICONAZOLE] |  |  |  |  |  |  |  | 2 | 4 | 2 | 4 | 4 | 2
Clc1ccc(C(Cn2ccnc2)OCc2ccsc2Cl)c(Cl)c1 (stereo not drawn) [TIOCONAZOLE] |  |  |  |  |  |  |  | 8 | 4 | 8 | 8 | 8 | 4
